{"data": "Measured values from different studies", "target": "Cytochrome P450 1A2 (CYP1A2, Homo sapiens, UniProt P05177)", "observed": "enzyme activity", "mode": "inhibitor"}
{"Compound": "CCn1c(C(=O)N(C2CC2)C2CC2)cc2c3c(ncn3C)c(Nc3cc(C)n(C)n3)nc21", "host": "human", "matrix": "liver microsomes", "endpoint": "Ki", "result": "600 nM"}
{"Compound": "CCC(C)(C)C(=O)O[C@H]1C[C@@H](C)C=C2C=C[C@H](C)[C@H](CC[C@@H](O)C[C@@H](O)CC(=O)O)[C@H]21", "method": "fluorescence", "endpoint": "IC50", "result": "> 100 µM"}
{"Compound": "CCc1cc(/C(C)=N/OCc2ccc(C3CCCCC3)c(C(F)(F)F)c2)ccc1CN1CC(C(=O)O)C1", "host": "human", "matrix": "liver microsomes", "time": "20 min", "endpoint": "IC50", "result": "> 1.1 µM"}
{"Compound": "Cc1ccc2nc(-c3ccccc3)c(CNc3ccc(F)cc3)n2c1", "endpoint": "IC50", "result": "1.8 µM"}
{"Compound": "C#Cc1cccc(-c2cc(=O)c3ccccc3o2)c1", "time": "6 min", "pH": "pH 7.6", "endpoint": "Ki", "result": "800 nM"}
{"Compound": "C=CC(=O)Nc1cc(Nc2nccc(Nc3cc(Cl)c(F)cc3C(C)(C)O)n2)c(OC)cc1N1CC[C@@H](N(C)C)C1", "host": "human", "matrix": "liver microsomes", "endpoint": "IC50", "result": "> 30 µM"}
{"Compound": "Nc1nc(N)c2nc(CNc3cccc4ccccc34)cnc2n1", "method": "luciferase", "endpoint": "IC50", "result": "72.4 µM"}
{"Compound": "CCCN(CCC)CCc1cccc2c1CC(=O)N2", "method": "fluorescence", "endpoint": "IC50", "result": "540 µM"}
{"Compound": "COc1ccc2cc3[n+](cc2c1OC)CCc1cc2c(cc1-3)OCO2", "endpoint": "IC50", "result": "> 10 µM"}
{"Compound": "CCCCCNC(=N)N/N=C/c1c[nH]c2ccc(OC)cc12", "method": "fluorescence", "endpoint": "IC50", "result": "347 µM"}
{"Compound": "C#Cc1ccc2cc(-c3ccccc3)c(=O)oc2c1", "time": "6 min", "pH": "pH 7.6", "endpoint": "Ki", "result": "2970 nM"}
{"Compound": "Cc1cc2c(F)c(Oc3ncnn4cc(OC[C@@H](C)O)c(C)c34)ccc2[nH]1", "method": "fluorescence", "time": "15 min", "endpoint": "IC50", "result": "44.5 µM"}
